The target in test [1] is T1, Alpha-1A adrenergic receptor (Oryctolagus cuniculus) (UniProt O02824).
T1 sequence (whole entry): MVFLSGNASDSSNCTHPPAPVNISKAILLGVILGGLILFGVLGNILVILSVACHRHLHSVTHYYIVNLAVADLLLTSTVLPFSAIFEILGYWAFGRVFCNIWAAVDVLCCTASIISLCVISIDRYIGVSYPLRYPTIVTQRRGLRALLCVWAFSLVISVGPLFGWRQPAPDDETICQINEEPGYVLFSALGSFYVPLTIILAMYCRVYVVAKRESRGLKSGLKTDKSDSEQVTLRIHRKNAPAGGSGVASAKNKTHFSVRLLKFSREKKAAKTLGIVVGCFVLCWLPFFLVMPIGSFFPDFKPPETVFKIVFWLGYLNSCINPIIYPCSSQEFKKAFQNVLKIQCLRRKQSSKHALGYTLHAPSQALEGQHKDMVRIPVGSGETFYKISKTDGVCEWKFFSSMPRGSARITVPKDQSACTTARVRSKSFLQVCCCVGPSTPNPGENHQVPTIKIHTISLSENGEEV
Description: Functional agonism of the compounds to constrict tissue containing the alpha-1A adrenergic receptor in rabbit urethra. It is filed as tissue-based. In short, it runs like this: (§1)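 α1-agonist dose–response curves in isolated tissue: rabbit urethra (α1A), rat spleen (α1B), rat aorta (α1D). Agonist potency and efficacy read from the concentration–response curves.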

Test [2] has as its target T2, Alpha-2A adrenergic receptor (Rattus norvegicus) (UniProt P22909).
T2 sequence (whole entry): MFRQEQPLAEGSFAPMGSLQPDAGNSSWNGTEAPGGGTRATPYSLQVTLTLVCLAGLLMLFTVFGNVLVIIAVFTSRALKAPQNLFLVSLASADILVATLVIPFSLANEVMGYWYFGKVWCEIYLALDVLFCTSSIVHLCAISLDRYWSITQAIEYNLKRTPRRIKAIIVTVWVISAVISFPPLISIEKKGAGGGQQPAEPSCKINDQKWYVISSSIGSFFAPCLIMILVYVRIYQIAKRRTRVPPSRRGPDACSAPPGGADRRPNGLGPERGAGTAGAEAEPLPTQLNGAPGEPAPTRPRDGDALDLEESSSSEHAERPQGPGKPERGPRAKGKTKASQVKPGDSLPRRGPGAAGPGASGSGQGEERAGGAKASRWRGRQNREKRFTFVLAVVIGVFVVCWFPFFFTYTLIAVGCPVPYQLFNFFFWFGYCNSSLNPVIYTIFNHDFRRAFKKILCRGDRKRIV
Description: Functional agonism to constrict tissue containing alpha-2A adrenergic receptor in rat prostatic vas deferens. It is filed as tissue-based.

The target of test [3] is T3, Alpha-1D adrenergic receptor (Rattus norvegicus) (UniProt P23944).
T3 sequence (whole entry): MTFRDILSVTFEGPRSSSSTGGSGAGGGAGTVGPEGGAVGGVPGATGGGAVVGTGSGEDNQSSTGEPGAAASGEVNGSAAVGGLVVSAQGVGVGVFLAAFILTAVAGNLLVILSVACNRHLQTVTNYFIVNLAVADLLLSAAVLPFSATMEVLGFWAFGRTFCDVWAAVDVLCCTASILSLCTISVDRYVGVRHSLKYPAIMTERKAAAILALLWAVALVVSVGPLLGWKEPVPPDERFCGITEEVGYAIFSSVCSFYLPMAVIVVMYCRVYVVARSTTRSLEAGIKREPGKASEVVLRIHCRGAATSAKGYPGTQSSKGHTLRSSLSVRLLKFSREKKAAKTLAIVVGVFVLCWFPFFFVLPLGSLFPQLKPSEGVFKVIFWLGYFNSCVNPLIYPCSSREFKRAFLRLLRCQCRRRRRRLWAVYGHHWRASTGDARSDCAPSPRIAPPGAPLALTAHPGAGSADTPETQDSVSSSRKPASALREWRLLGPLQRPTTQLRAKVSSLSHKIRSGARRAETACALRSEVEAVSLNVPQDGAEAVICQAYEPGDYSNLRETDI
Description: Efficacy relative to phenylephrine (PE) constrict tissue containing the alpha-1D adrenergic receptor in rat aorta. The format is functional, tissue-based. In short, it runs like this:
as §1

For test [4], the target named is T4, Alpha-1D adrenergic receptor (Rattus norvegicus, UniProt P23944).
T4 sequence (P23944 whole entry): T3 sequence (whole entry)
Description: In vitro binding affinity towards alpha-1D adrenergic receptor of rat clone in radioligand binding assay. An outline of the steps: (§2)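 Radioligand binding at α1 subtypes: α1A from rat submaxillary gland, α1B hamster clone, α1D rat clone. Run essentially per an earlier method.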

Test [5] deals with Canis familiaris. Description: Uroselectivity was determined by measuring effective dose required for 20 mmHg increase of mean arterial pressure (MAP) in vivo in dog. The format is functional, Canis lupus familiaris, Artery. In short, it runs like this:
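Dog model recording intraurethral pressure (IUP) and mean arterial pressure (MAP) simultaneously. Increasing iv doses given, maximal effect of each dose taken. Doses giving a 5 mmHg rise in IUP (ED Δ5) or 20 mmHg rise in MAP (ED Δ20) were calculated, in nmol/kg ± SEM, n ≥ 4 (2 or 3 where footnoted).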

Test [6] is filed under the species Rattus norvegicus. The test is described as follows: Relative affinities for alpha2B and alpha1A receptors.
Test [7] deals with Alpha adrenergic receptor 1A and 1B (Rattus norvegicus) (UniProt P15823+P43140). Description: Selectivity is ratio of pKi (binding affinity) of alpha-1B receptor to that of alpha-1A receptor. It is filed as protein assay.
Chain of Alpha adrenergic receptor 1A and 1B (Rattus norvegicus) (P15823 whole entry, looked up): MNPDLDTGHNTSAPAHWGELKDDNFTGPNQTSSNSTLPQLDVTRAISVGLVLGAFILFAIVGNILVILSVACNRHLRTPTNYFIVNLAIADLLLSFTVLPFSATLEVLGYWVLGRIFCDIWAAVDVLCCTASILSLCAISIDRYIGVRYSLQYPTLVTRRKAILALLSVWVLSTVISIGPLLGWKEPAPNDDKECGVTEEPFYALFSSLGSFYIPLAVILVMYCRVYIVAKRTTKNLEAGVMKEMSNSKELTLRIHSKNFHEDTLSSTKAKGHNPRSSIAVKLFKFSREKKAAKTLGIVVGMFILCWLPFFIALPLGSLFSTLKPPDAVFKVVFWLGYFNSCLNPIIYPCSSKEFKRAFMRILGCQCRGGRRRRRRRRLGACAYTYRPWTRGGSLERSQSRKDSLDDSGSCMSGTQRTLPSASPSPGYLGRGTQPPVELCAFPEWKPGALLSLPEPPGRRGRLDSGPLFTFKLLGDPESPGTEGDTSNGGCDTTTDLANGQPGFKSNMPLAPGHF
Chain of Alpha adrenergic receptor 1A and 1B (Rattus norvegicus) (P43140 whole entry, looked up): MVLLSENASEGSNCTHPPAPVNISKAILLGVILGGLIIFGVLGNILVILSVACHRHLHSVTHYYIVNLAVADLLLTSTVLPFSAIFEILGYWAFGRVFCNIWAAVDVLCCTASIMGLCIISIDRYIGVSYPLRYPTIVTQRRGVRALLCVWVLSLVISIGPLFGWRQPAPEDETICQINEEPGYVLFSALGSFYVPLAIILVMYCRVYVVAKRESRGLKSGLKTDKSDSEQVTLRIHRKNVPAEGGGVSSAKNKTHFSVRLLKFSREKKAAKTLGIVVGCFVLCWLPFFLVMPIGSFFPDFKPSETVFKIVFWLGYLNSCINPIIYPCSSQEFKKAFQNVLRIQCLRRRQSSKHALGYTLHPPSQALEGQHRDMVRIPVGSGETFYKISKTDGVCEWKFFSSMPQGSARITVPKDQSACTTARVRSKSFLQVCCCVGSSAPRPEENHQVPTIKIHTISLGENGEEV
Test [8] concerns the target Alpha adrenergic receptor 1A and 1D (Rattus norvegicus) (UniProt P23944+P43140). Description: Selectivity is ratio of pKi (binding affinity) of Alpha-1D to that of alpha1A. The format is protein assay.
Test [9] is described as follows: Selectivity is ratio of efficacy of Alpha-1D to that of alpha-1A adrenoceptor. It is filed as functional.
The target in test [10] is T5, Alpha-1B adrenergic receptor (Mesocricetus auratus, UniProt P18841).
T5 sequence (P18841 whole entry): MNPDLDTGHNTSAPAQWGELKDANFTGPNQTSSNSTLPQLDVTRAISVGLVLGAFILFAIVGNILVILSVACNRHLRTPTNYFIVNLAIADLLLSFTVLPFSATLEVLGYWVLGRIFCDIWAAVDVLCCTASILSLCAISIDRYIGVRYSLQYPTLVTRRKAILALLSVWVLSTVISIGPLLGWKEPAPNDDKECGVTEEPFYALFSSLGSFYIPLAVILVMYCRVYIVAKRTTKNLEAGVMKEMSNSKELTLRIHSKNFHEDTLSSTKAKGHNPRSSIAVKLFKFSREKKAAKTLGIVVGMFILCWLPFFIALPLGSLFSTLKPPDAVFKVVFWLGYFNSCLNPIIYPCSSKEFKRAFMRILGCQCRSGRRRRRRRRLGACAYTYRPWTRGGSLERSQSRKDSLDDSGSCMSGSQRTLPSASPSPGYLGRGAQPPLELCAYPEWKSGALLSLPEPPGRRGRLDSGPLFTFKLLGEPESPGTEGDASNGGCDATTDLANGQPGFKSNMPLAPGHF
The test is described as follows: In vitro binding affinity towards alpha-1B adrenergic receptor of hamster clone in radioligand binding assay. It is filed as single protein. In short, it runs like this: as §2

One may read the Ki as a measure of affinity in units of concentration, obtained from inhibition or displacement. The low end stands for higher affinity, the high end for lower affinity. As to `COc1ccc(OC)c(C(O)CN)c1` (stereo not given) [DESGLYMIDODRINE], the results for the pD2 in [1] and in test [2] were 5.15 and 8.23, respectively. Also, the Efficacy in [3] came out at 68%. The compound further gave a Ki in test [4] of 1.66 µM. The “ED delta20” value in test [5] was found to be 250 nM/kg. Moreover, the Selectivity in test [6] stood at 0.9; in test [7], 3; in test [8] it was 0.8; in test [9], 1.
Consider `CN(c1cccc2c1CCCC2c1c[nH]cn1)S(C)(=O)=O` (stereo not given), for which the pD2 came out at 6.16 in [1] and 7.08 in [2]. This compound gave an inhibition constant Ki in test [10] greater than 10 µM. Also, the “ED delta20” value in [5] was determined as 225.3 nM/kg. Moreover, the Selectivity is 4 in test [6], greater than 50 in [7] and 3 in [8].
For `CC(N)C(O)c1ccccc1` (stereo not given) [PHENYLPROPANOLAMINE], the pD2 in test [1] was 3.63. The same compound had an Efficacy in test [3] of 91%. Also, the Ki in test [4] is 8.51 µM; in test [10], 9.55 µM. The “ED delta20” value in [5] turned out to be 330 nM/kg. The Selectivity was found to be 0.03 in test [6], 1 in test [7], 1 in test [8] and 0.2 in test [9].
For `O=S(=O)(CC(F)(F)F)Nc1cccc2c1CCCC2c1c[nH]cn1` (single isomer, unassigned; (+)), the pD2 in test [1] was found to be 5.73; in test [2], 6.59. Further, the inhibitory constant (Ki) in [4] and in test [10] was greater than 10 µM in each case. In addition, in test [5], the “ED delta20” value stood at 450 nM/kg. The Selectivity in test [6], in test [7] and in test [8] was greater than 80 throughout.
Regarding `O=C(Nc1cccc2c1CCCC2c1c[nH]cn1)C(F)(F)F` (stereo not given), the pD2 in [1] came to 6.28; in [2], 7.14. For the same compound, the Ki in test [10] was greater than 10 µM. The “ED delta20” value in test [5] turned out to be 216 nM/kg. For the same compound, the Selectivity in [6] is 4; in test [7], 60; in test [8], 20.

The record behind these values is ChEMBL document CHEMBL1148329, “Synthesis and structure-activity studies on N-[5-(1H-imidazol-4-yl)-5,6,7,8-tetrahydro-1-naphthalenyl]methanesulfonamide, an imidazole-containing alpha(1A)-adrenoceptor agonist” (J Med Chem, 2004).
